Measurements from PMC5651187 (Cellular signalling, 2017).
Substitutions are numbered along the chain they refer to.

Assays:
[1] = target: T1, Vav2 C1 5X (D9M/K10S/T11P/T24L/Y26K) (Homo sapiens, UniProt P52735, D532M/K533S/T534P/T547L/Y549K); assay: [3H]PDBu binding, polyethylene glycol precipitation assay
T1 sequence (P52735 523-572 D532M/K533S/T534P/T547L/Y549K): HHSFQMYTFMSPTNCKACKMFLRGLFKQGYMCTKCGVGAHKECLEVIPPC
Method in brief: (§1)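 GST-fused C1 domain, cloned into pGEX-5x-1 and expressed in BL21 cells. Cultures grown in LB at 37°C to OD 0.5, induced with 0.5 mM IPTG, then grown 4 h at 37°C. Cells lysed with bacterial extraction reagent; protein purified and eluted on a GST spin column. Kd for [3H]PDBu determined by polyethylene glycol precipitation. Values are mean ± SEM of three experiments.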

[2] = target: T2, Vav3 C1 2X (T24L/Y26K) (Homo sapiens, UniProt Q9UKW4, T537L/Y539K); assay: as above
T2 sequence (Q9UKW4 513-562 T537L/Y539K): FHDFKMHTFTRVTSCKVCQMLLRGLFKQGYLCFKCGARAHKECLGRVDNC
Method in brief: as §1

[3] = target: T3, Vav3 C1 3X (T9M/R10S/V11P) (Homo sapiens, UniProt Q9UKW4, R523S/T522M/V524P); assay: [3H]PDBu binding, polyethylene glycol precipitation assay
T3 sequence (Q9UKW4 513-562 T522M/R523S/V524P): T2 sequence (Q9UKW4 513-562 T537L/Y539K) with T10M, R11S, V12P, L25T, K27Y
Method in brief: as §1, with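 “two replicates.” for “three experiments.”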

[4] = target: T4, Vav3 C1 5X (T9M/R10S/V11P/T24L/Y26K) (Homo sapiens, UniProt Q9UKW4, R523S/T522M/T537L/V524P/Y539K); assay: [3H]PDBu binding, polyethylene glycol precipitation assay
T4 sequence (Q9UKW4 513-562 T522M/R523S/V524P/T537L/Y539K): T2 sequence (Q9UKW4 513-562 T537L/Y539K) with T10M, R11S, V12P
Method in brief: as §1

[5] = target: Vav1 C1 WT; settings: GST-tagged C1 domain; NA, no activity; ref [17]; cited from earlier work
[6] = target: Vav1 C1 2X (T24L/Y26K); settings: GST-tagged C1 domain; NA, no activity; ref [17]; cited from earlier work
[7] = target: Vav1 C1 3X (E9M/E10S/T11P); settings: ref [17], cited from earlier work
[8] = target: Vav1 C1 5X (E9M/E10S/T11P/T24L/Y26K); settings: ref [17], cited from earlier work
[9] = test system: C1 domain of PKCδ with the corresponding residues in the Vav1 C1 domain; settings: five amino acids replaced; ref [17]; cited from earlier work
[10] = target: T5, full length Vav3 wild-type in LNCaP cells (Homo sapiens, UniProt Q9UKW4); assay: Membrane translocation of GFP-tagged protein, confocal microscopy; type: cell-based; settings: 10 μM PMA
T5 sequence (Q9UKW4 1-847): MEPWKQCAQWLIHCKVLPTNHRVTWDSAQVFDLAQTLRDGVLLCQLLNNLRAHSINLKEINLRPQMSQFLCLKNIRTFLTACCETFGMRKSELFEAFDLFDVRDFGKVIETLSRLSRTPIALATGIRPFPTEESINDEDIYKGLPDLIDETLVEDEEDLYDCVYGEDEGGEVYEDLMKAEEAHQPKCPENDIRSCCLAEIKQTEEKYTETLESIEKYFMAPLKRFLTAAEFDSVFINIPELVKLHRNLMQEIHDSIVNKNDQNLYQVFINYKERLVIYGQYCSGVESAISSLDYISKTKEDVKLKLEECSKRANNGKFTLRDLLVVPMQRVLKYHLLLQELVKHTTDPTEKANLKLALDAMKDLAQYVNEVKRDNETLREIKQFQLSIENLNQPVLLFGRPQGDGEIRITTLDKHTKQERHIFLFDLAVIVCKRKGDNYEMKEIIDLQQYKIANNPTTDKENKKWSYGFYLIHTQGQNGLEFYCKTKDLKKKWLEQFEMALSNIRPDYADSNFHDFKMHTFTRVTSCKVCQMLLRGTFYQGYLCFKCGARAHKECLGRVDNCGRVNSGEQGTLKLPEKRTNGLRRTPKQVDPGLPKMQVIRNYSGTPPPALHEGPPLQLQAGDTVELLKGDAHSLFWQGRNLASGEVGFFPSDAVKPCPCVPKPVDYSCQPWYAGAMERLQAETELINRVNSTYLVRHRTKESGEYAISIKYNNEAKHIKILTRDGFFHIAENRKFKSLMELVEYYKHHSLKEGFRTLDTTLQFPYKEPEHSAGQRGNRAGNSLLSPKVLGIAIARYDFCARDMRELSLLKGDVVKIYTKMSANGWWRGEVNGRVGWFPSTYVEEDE
Method in brief: (§2)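 LNCaP cells (passage 3–20) grown in RPMI 1640 with 10% FBS and 2 mM L-glutamine at 37°C, transfected with GFP constructs at 75% confluency; PMA added 24 h later. Confocal imaging with 488 nm excitation and 535–553 nm emission. Membrane/cytoplasm mean-intensity ratio from 3 membrane and 3 cytoplasm regions (~5 μm²) at 0, 5, 10, 30, 45 min (120 min where indicated). Mean ± SEM, ≥3 cells in each of ≥3 independent experiments; Student's t-test.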

[11] = target: T6, Vav3 CaWT in LNCaP cells (Homo sapiens, UniProt Q9UKW4); assay: as above; type: cell-based; settings: 10 μM PMA
T6 sequence (Q9UKW4 177-847 limits assumed): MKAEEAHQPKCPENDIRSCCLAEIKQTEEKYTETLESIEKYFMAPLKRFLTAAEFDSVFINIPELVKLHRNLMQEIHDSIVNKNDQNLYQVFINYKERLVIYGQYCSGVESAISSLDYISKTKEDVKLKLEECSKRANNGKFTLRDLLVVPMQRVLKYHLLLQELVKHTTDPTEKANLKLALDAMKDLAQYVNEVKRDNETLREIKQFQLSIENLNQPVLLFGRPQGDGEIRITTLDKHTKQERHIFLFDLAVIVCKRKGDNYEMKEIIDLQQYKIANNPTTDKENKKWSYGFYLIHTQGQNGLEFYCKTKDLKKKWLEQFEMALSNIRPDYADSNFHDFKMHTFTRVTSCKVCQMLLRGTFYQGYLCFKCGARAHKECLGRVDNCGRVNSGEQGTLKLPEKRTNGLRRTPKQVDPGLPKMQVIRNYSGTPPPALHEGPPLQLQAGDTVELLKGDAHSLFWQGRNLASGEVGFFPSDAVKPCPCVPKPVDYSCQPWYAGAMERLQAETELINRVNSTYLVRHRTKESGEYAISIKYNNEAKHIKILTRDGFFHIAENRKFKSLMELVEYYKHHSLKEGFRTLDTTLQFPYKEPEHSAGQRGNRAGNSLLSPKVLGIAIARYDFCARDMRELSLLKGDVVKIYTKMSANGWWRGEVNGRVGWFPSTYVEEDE
Method in brief: as §2

[12] = target: T7, Vav3 5X in LNCaP cells (Homo sapiens, UniProt Q9UKW4, R523S/T522M/T537L/V524P/Y539K); assay: as above; type: cell-based; settings: 10 μM PMA
T7 sequence (Q9UKW4 1-847 T522M/R523S/V524P/T537L/Y539K): T5 sequence (Q9UKW4 1-847) with T522M, R523S, V524P, T537L, Y539K
Method in brief: as §2

[13] = GST-tagged C1 domain, mean ± SEM of triplicate experiments

| SMILES | Relative to PKCδ C1b [1] | Kd [1, 13] | Relative to PKCδ C1b [2] | Kd [2, 13] | Relative to PKCδ C1b [3] | Kd ([3]; GST-tagged C1 domain, mean ± SEM, only 2 replicates) | Relative to PKCδ C1b [4] | Kd [4, 13] | Kd [5] | Kd [6] | Kd ([7]; GST-tagged C1 domain) | Relative to PKCδ C1b [7] | Kd ([8]; GST-tagged C1 domain) | Relative to PKCδ C1b [8] | PDBu binding affinity [9] | membrane translocation in response to phorbol ester [10] | membrane translocation in response to phorbol ester [11] | membrane translocation in response to phorbol ester [12] |
| --- | --- | --- | --- | --- | --- | --- | --- | --- | --- | --- | --- | --- | --- | --- | --- | --- | --- | --- |
| CCCC(=O)O[C@@H]1[C@@H](C)[C@@]2(O)[C@@H](C=C(CO)C[C@]3(O)C(=O)C(C)=C[C@@H]23)[C@@H]2C(C)(C)[C@]12OC(=O)CCC [PDBu, Phorbol 12,13-dibutyrate] | 3370 × | 650.7 ± 2.6 nM | 938 × | 188 ± 35 nM | 4380 × | 840 ± 120 nM | 23.5× | 4.7 ± 0.8 nM | no detectable binding | did not restore phorbol ester binding | 7330 ± 490 nM | 38,000 × | 1.05 ± 0.14 nM | 5.4× | abolished detectable PDBu binding affinity | – | – | – |
| CCCCCCCCCCCCCC(=O)O[C@@H]1[C@@H](C)[C@@]2(O)[C@@H](C=C(CO)C[C@]3(O)C(=O)C(C)=C[C@@H]23)[C@@H]2C(C)(C)[C@]12OC(C)=O [PMA, phorbol 12-myristate 13-acetate] | – | – | – | – | – | – | – | – | – | – | – | – | – | – | – | neither the wild-type Vav3 nor the Vav3 CaWT translocated | neither the wild-type Vav3 nor the Vav3 CaWT translocated | became visible after 10 min but became more evident after 2 h |
